# In ChEMBL document CHEMBL1157110, “Hopane-type triterpenes and binaphthopyrones from the scale insect pathogenic fungus Aschersonia paraphysata BCC 11964” (J Nat Prod, 2010):
# Structures can show the parent of a compound that is named as a salt. The source made the active and inactive calls. The rule behind the calls is not given here.
# Key:
# [1] = tested on: Plasmodium falciparum; test: Antimalarial activity against Plasmodium falciparum K1 after 24 hrs by [G-3H]hypoxanthine uptake assay; format: functional, organism-based; settings: K1, 24 h
# In short: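 Multidrug-resistant K1 strain, microculture radioisotope technique. Samples dissolved in DMSO as a 10 mg/mL stock, then diluted with water before testing. IC50 reported.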
# [2] = tested on: NCI-H187; test: Cytotoxicity against human NCI-H187 cells after 45 hrs by resazurin microplate assay; format: functional, cell-based; settings: NCI-H187, 45 h
# [3] = tested on: MCF7; test: Cytotoxicity against human MCF7 cells after 45 hrs by resazurin microplate assay; format: functional, cell-based; settings: MCF7, 45 h
# [4] = tested on: KB; test: Cytotoxicity against human KB cells after 45 hrs by resazurin microplate assay; format: functional, cell-based
# [5] = tested on: Vero; test: Cytotoxicity against african green monkey Vero cells by green fluorescent protein microplate assay; format: cell-based; settings: Chlorocebus sabaeus
# [6] = tested on: Mycobacterium tuberculosis; test: Antituberculosis activity against Mycobacterium tuberculosis; format: functional, organism-based
SMILES,IC50 [1],IC50 [2],IC50 [3],IC50 [4],IC50 [5],Activity [6]
CC(C)C1=C2CC[C@]3(C)[C@H]([C@H](O)C[C@@H]4[C@@]5(C)CCCC(C)(C)[C@@H]5CC[C@]43C)[C@@]2(C)CC1,> 23 µM,> 118 µM,> 118 µM,> 118 µM,> 118 µM,inactive
CC(C)C1=C2CC[C@]3(C)[C@H]([C@H](O)C[C@@H]4[C@@]5(C)CCCC(C)(C)[C@@H]5[C@@H](O)C[C@]43C)[C@@]2(C)CC1,15 µM,> 113 µM,> 113 µM,> 113 µM,> 113 µM,inactive
C[C@H]1[C@@H](O)O[C@@H]2O[C@@]3(C)CC[C@H]4[C@H](C)CC[C@@H]1[C@@]24OO3 [ARTENIMOL],0.0046 µM,–,–,–,–,–
CC1Cc2cc3c(-c4c(O)cc(O)c5c(O)c6c(cc45)CC(C)OC6=O)c(O)cc(O)c3c(O)c2C(=O)O1 (centres undefined) [ASCHERNAPHTHOPYRONE A],7.3 µM,4.5 µM,87 µM,17 µM,> 96 µM,inactive
CC1Cc2cc3cc(O)c(-c4c(O)cc5cc6c(c(O)c5c4O)C(=O)OC(C)C6)c(O)c3c(O)c2C(=O)O1 (centres undefined) [ASCHERNAPHTHOPYRONE B],> 19 µM,95 µM,79 µM,> 96 µM,52 µM,inactive
COc1cccc2c1C(=O)c1c(O)c3c(c(O)c1C2=O)C[C@@](O)(C(=O)CO)C[C@@H]3O[C@H]1C[C@H](N)[C@H](O)[C@H](C)O1 [DOXORUBICIN HYDROCHLORIDE],–,0.086 µM,–,–,–,–
Cc1c2ccncc2c(C)c2c1[nH]c1ccccc12 [ELLIPTECINE],–,1.5 µM,–,–,3.8 µM,–
CC(C)C1=C2CC[C@]3(C)[C@H](CC[C@@H]4[C@@]5(C)CCCC(C)(C)[C@@H]5[C@@H](O)C[C@]43C)[C@@]2(C)CC1 [ZEORININ],> 23 µM,> 118 µM,> 118 µM,> 118 µM,> 118 µM,inactive
